In ChEMBL document CHEMBL4680165, “β-Lactams with antiproliferative and antiapoptotic activity in breast and chemoresistant colon cancer cells” (Eur J Med Chem, 2020) one finds Activity, IC50 and microsomal CLint data, which are given here for one compound.

For orientation: IC50 means the concentration needed to halve the response being measured.

Series [1] has as its system MCF7. Nature of the series: Cell cycle arrest in human MCF7 cells assessed as accumulation at G2/M phase at 1 uM by PI staining based flow cytometry analysis. It counts as functional. To be noted: TDE = time-dependent effect. The method in brief: (§1)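 Cells (1 × 10^5/well) were treated at 1 µM for 24, 48 and 72 h; vehicle was 0.1% v/v ethanol. Cells were trypsinised, fixed in ice-cold 70% ethanol overnight at −20 °C, then stained with PI (50 µg/mL) plus DNase-free RNase A (50 µg/mL) at 37 °C for 30 min. DNA content of 10,000 cells per group was read by flow cytometry at 488 nm.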
A general note: Flow cytometry measures light scatter and fluorescence of single cells or particles in a stream.

In series [2] the test system is HT-29. Put plainly: Cell cycle arrest in human HT-29 cells assessed as accumulation at G2/M phase at 1 uM measured after 72 hrs by PI staining based flow cytometry analysis (reference value: 11 %). It is filed as functional. The method in brief:
as §1

For series [3], the target named is T1, Tubulin (Homo sapiens) (UniProt P68371+Q9H4B7+P0DPH7+P68366+Q13509+Q71U36+P04350+Q3ZCM7+P07437+P68363+Q9BQE3+Q6PEY2+Q13885+Q9BVA1+Q9BUF5). Put plainly: Binding affinity to tubulin in human MCF7 cells assessed as inhibition of tubulin-EBI adduct formation preincubated for 2 hrs followed by EBI addition and measured after 1.5 hrs by Western blotting analysis. The settings on record: time 3.5 hrs. It is filed as cell-based. The method in brief:
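MCF-7 cells (5 × 10^4/well) were incubated overnight, then given vehicle (0.1% v/v ethanol) or compound at 10 µM for 2 h. Selected wells then received EBI (100 µM) for 1.5 h. Cells were washed in ice-cold PBS, lysed in Laemmli buffer and run on SDS-PAGE. Blots were probed for β-tubulin and the β-tubulin–EBI adduct, with GAPDH as loading control. Three independent experiments.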
On the technique in general: In western blotting, separated proteins are transferred to a membrane and probed.

Series [4] addresses T1, Tubulin (Homo sapiens). Put plainly: Induction of microtubule depolymerization in human MCF7 cells assessed as induction of cell rounding at 100 nM for 5 hrs by immunofluorescence staining based confocal microscopic analysis. The method in brief:
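MCF-7 cells were seeded at 1 × 10^5 cells/mL on chamber slides and treated at 0.01, 0.05 and 0.1 µM. Controls were vehicle (1% v/v ethanol), CA-4 (0.01 µM) and paclitaxel (1 µM). Cells were fixed and stained with anti-α-tubulin-FITC (DM1A) and Alexa Fluor 488, then counterstained with DAPI. Imaging was by confocal microscopy over three separate experiments.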

The subject of series [5] is HT-29. Nature of the series: Antiproliferative activity against human HT-29 cells assessed as reduction in cell viability after 72 hrs by alamar blue assay. It counts as functional, cell-based. The settings on record: HT-29, 72 h. The method in brief:
(§2)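 Cells seeded at 5 x 10^3/well (MCF-7) or 1 x 10^4/well (HT-29, HEK-293T) and treated after 24 h with serial dilutions (0.001-100 µM) in 1% v/v ethanol vehicle. Alamar Blue 10% v/v added at 72 h, then 3-5 h at 37 °C in the dark; fluorescence ex 530/em 590 nm. Viability relative to vehicle; IC50 from dose-response curves; mean of three experiments in triplicate.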
A general note: Alamar Blue is a resazurin reagent that responds to reducing activity.

The subject of series [6] is HT-29. Nature of the series: Antiangiogenic activity in human HT29 cells assessed as reduction in IL-1beta secretion at 5 uM after 24 hrs by ELISA. It counts as functional, cell-based. In outline:
(§3)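 HT-29 cells at 5 x 10^4 per well, cultured 24 h and then exposed to 5 µM compound. Conditioned medium collected on ice and stored at -80 °C. Cytokines and angiogenic, vascular-injury and chemokine factors measured by multiplex panels with overnight supernatant incubation (Angiogenesis Panel 1 and Vascular Injury Panel 2 same day). Medium undiluted except 1:4 for Vascular Injury Panel 2. Secretion normalised to lysate protein by BCA.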

Series [7] relates to MCF7. Nature of the series: Induction of apoptosis in human MCF7 cells assessed as downregulation of Mcl-1 expression level measured after 72 hrs by Western blot analysis. It counts as functional, cell-based. The settings on record: dose 0.05-0.5 µM. The method in brief: (§4)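 MCF-7 cells (1 × 10^5 per flask) were treated at 0.05, 0.1 and 0.5 µM for 48 and 72 h; vehicle was 0.1% v/v ethanol. Lysis was in RIPA buffer with protease and phosphatase inhibitors. Equal protein (BCA) was run on 12% SDS-PAGE and blotted for Mcl-1, Bcl-2 and survivin, with GAPDH as loading control and ECL detection. Three independent experiments.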

In series [8] the test system is HT-29. Put plainly: Induction of apoptosis in human HT29 cells assessed as cell apoptosis at 1 uM after 72 hrs by Annexin V-FITC and propidium iodide staining based flow cytometry. It counts as functional. The method in brief:
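HT-29 cells were treated at 1 µM for 24, 48 and 72 h against an untreated control. Cells were stained with Annexin V in binding buffer (HEPES pH 7.4, NaCl, CaCl2) for 30 min on ice in the dark, washed, resuspended in PI-containing buffer and read at once by flow cytometry. Quadrants: early apoptotic, late apoptotic, necrotic (Annexin V−/PI+).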

Series [9] relates to MCF7. Put plainly: Induction of apoptosis in human MCF7 cells assessed as total apoptotic cells at 1 uM after 48 hrs by Annexin V-FITC and propidium iodide staining based flow cytometry (reference value: 10 %). It counts as functional. In outline: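 MCF-7 cells were seeded at 1 × 10^5 cells/mL and treated for 48 h at 0.01, 0.1 and 1 µM; vehicle was 0.1% v/v ethanol. Annexin V staining was done on ice in the dark for 30 min in HEPES/NaCl/CaCl2 binding buffer, followed by PI. Flow cytometry scored early apoptotic (Annexin V+/PI−) and late apoptotic (Annexin V+/PI+) cells; total apoptotic is Annexin V-positive cells.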

The test system of series [10] is HT-29. Nature of the series: Antiangiogenic activity in human HT29 cells assessed as reduction in IL-1alpha secretion at 5 uM after 24 hrs by ELISA. It is filed as functional, cell-based. The method in brief:
as §3

In a further series the test system is HEK-293T. Nature of the series: Antiproliferative activity against human HEK293T cells assessed as reduction in cell viability after 72 hrs by alamar blue assay. It is filed as cell-based. In outline:
as §2

The test system of series [11] is HT-29. Put plainly: Cell cycle arrest in human HT-29 cells assessed as accumulation at G2/M phase at 1 uM measured after 24 hrs by PI staining based flow cytometry analysis (reference value: 11 %). It is filed as functional. In outline:
as §1

For series [12], the system named is MCF7. Put plainly: Cell cycle arrest in human MCF7 cells assessed as accumulation at sub-G1 phase at 1 uM measured after 72 hrs by PI staining based flow cytometry analysis. It is filed as functional. The method in brief: as §1
In series [13] the test system is MCF7. Put plainly: Induction of apoptosis in human MCF7 cells assessed as downregulation of Bcl-2 expression level measured after 72 hrs by Western blot analysis. It counts as functional, cell-based. The settings on record: dose 0.05-0.5 µM. In outline: as §4
Series [14] has as its target UDP-glucuronosyltransferases (UGTs) (Homo sapiens, UniProt O60656+O75310+O75795+P06133+P0DTE4+P0DTE5+P16662+P19224+P22309+P22310+P35503+P35504+P36537+P54855+Q6UWM9+Q9BY64+Q9HAW7+Q9HAW8+Q9HAW9). Nature of the series: Metabolic stability in human liver microsomes assessed as UGT-mediated N-glucuronidation by measuring intrinsic clearance at 3 uM measured up to 45 mins by LC-MS/MS analysis. It is filed as ADME. The settings on record: liver microsomes, read-out: CLH. In outline: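 Pooled human liver microsomes (0.5 mg/mL protein final) with alamethicin (25 µg/mg) in 0.1 M phosphate pH 7.4, compound 3 µM final (0.25% DMSO), preincubated 37 °C. Reaction started with UDPGA (1 mM final). Sampled at 0, 5, 15, 30, 45 min into methanol, analysed by LC-MS/MS. Minus-UDPGA control run 45 min. Single incubations; t½ and CLint taken from the elimination rate constant.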

The subject of series [15] is HT-29. Put plainly: Cell cycle arrest in human HT-29 cells assessed as accumulation at sub-G1 phase at 1 uM measured after 48 hrs by PI staining based flow cytometry analysis (reference value: 2.5 %). It is filed as functional. In outline: as §1

Calls of active or inactive are those of the source. The calls are words filed in the database; no cut-off is given here.

For the compound `COc1ccc([C@H]2[C@H](O)C(=O)N2c2cc(OC)c(OC)c(OC)c2)cc1F`, the Activity result in the series on MCF7 [1] was “Tde”; in the series on HT-29 [2], 64%; in the series on MCF7 [7], “Dose-dependent effect”; in the series on HT-29 [8], 2%; in the series on MCF7 [9], 35%; in the series on HT-29 [11] it was 52%. The Activity was 15% in the series on MCF7 [12], “Dose-dependent effect” in the series with MCF7 [13] and 11% in the series with HT-29 [15]. The result on Tubulin (Homo sapiens) [3] and on Tubulin (Homo sapiens) [4] was Active. The IC50 was 3 nM in the series with HT-29 [5] and greater than 50000 nM in the series with HEK-293T. Also, the result in the series on HT-29 [6] and in the series with HT-29 [10] was inactive. For the same compound, the microsomal CLint at 3 µM in series [14] worked out at 14.2 µL/min/mg.
